According to ChEMBL document CHEMBL1124627, “Long-acting dihydropyridine calcium antagonists. 3. Synthesis and structure-activity relationships for a series of 2-[(heterocyclylmethoxy)methyl] derivatives” (J Med Chem, 1989):

Tests used:
Cavia porcellus = organism: Cavia porcellus; test: Negative logarithm of the molar concentration required to depress contraction in the Langendorff-perfused guinea pig heart by 25%.; type: functional
Canis familiaris = test: Coronary vasodilator activity in dogs, after administration of a dose of 150 micorg/kg intravenously; type: functional, Canis lupus familiaris
How it was run: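 Anesthetized beagle dogs fitted with catheters for blood pressure, left ventricular pressure and intravenous dosing. Coronary blood flow was measured by hydrogen clearance with platinum electrodes in the coronary sinus and femoral artery, and cardiac output by thermodilution. Coronary vascular resistance was derived from these measurements. A single intravenous dose was given, and the CVR fall was followed over time to assess duration of action.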

[1] = target: Voltage-dependent L-type calcium channel subunit alpha-1C (Rattus norvegicus, UniProt P22002); test: Selectivity for vascular (Ca pIC50) over cardiac (negative inotropy IC25) calcium channels; type: functional
Rattus norvegicus = organism: Rattus norvegicus; test: Negative logarithm of molar concentration required to block calcium-induced contraction of potassium depolarized rat aorta by 50%; type: functional

Voltage-dependent L-type calcium channel subunit alpha-1C, sequence (P22002 whole entry): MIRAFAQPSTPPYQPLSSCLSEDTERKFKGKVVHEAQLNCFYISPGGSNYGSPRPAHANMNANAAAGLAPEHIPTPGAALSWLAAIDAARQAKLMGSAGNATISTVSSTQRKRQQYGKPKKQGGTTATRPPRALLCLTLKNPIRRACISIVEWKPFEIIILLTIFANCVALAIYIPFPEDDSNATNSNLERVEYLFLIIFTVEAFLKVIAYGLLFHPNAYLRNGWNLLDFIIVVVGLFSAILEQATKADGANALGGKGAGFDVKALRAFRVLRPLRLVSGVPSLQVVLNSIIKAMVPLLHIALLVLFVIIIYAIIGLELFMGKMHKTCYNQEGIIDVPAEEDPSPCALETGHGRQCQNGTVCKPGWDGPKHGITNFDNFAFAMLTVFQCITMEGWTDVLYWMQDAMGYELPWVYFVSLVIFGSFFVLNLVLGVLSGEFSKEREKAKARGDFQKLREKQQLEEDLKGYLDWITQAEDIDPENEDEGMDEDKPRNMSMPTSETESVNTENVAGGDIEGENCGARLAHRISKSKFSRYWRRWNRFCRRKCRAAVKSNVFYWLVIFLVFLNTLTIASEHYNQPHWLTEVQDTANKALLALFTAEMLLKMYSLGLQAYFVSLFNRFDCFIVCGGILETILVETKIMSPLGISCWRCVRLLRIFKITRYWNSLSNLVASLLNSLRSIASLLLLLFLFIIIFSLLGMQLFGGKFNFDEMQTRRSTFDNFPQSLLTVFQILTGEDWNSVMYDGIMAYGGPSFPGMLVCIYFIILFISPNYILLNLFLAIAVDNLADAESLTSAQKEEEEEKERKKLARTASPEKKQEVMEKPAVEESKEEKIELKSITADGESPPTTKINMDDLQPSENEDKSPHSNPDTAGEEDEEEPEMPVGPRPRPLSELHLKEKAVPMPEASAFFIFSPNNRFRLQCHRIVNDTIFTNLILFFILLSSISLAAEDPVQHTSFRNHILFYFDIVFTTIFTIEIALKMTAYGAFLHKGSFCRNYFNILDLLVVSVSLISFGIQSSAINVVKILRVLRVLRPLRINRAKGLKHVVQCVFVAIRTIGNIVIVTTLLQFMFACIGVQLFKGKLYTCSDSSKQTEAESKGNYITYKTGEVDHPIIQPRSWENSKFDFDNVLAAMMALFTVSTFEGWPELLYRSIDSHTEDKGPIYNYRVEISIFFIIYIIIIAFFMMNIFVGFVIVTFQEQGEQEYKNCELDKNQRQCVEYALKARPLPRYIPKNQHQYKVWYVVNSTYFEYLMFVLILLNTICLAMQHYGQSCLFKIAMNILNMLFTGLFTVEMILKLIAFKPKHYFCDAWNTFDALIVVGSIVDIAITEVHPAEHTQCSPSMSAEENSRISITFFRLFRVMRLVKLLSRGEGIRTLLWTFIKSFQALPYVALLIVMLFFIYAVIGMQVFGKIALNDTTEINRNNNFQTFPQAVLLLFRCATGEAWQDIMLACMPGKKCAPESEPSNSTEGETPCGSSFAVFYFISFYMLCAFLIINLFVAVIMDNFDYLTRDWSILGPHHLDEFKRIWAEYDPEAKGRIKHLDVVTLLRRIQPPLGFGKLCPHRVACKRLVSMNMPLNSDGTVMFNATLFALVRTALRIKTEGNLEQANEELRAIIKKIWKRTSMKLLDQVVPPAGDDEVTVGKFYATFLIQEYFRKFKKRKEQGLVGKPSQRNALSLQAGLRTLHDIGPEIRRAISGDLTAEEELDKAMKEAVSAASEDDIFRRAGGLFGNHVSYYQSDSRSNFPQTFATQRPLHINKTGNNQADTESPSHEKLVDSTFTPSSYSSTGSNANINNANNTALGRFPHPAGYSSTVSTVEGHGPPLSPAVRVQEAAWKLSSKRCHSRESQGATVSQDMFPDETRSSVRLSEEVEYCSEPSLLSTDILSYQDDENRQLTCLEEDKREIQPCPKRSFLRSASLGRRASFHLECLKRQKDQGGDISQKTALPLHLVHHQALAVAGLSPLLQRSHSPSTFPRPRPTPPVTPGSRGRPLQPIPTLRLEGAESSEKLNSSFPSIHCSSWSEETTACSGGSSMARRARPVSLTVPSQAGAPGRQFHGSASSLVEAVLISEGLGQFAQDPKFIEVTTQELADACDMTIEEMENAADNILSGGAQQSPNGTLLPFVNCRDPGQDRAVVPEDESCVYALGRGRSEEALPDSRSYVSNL

IC50 (Rattus norvegicus)	Compound	pIC25 (Cavia porcellus)	Decrease (Canis familiaris)	Selectivity index [1]
–	COC(=O)C1=C(C)NC(C)=C(C(=O)OC)C1c1ccccc1[N+](=O)[O-] [NIFEDIPINE]	7.5	77%	8
3.98 nM	CCO/C(O)=C1\C(COCc2cc(O)nc(CN3CCOCC3)n2)=NC(C)=C(C(=O)OC)C1c1cccc(Cl)c1Cl (centres undefined)	6.9	–	32
3.16 nM	CCO/C(O)=C1\C(COCc2cc(=O)n(CCO)c(N)n2)=NC(C)=C(C(=O)OC)C1c1cccc(Cl)c1Cl (centres undefined)	7	–	32
